Experimental data reported in ChEMBL document CHEMBL4043246, “Discovery of novel [1,2,4]triazolo[4,3-a]quinoxaline aminophenyl derivatives as BET inhibitors for cancer treatment” (Bioorg Med Chem Lett, 2017).

What was measured:
[1] = test system: THP-1; test: Antiproliferative activity against human THP1 cells; format: functional, cell-based
[2] = Stability in mouse liver microsomes assessed as parent compound remaining after 30 mins; format: ADME, microsome; settings: read-out: Stability
Outline: (§1)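 Incubated in vitro with mouse, rat or human liver microsomes for 30 minutes. Result expressed as percent of parent compound remaining.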

[3] = Stability in rat liver microsomes assessed as parent compound remaining after 30 mins; format: ADME, microsome; settings: read-out: Stability; outline: as §1
[4] = biological target: T1, Bromodomain-containing protein 4 (Homo sapiens, UniProt O60885); test: Inhibition of BRD4 in human TY82 cells assessed as decrease in c-MYC expression level after 24 hrs by Western blot analysis; format: cell-based
Outline: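 Ty-82 cells at 70% confluency were treated with varying compound concentrations for 24 h. Samples were run on 12% SDS-PAGE and transferred to nitrocellulose. Membranes were blocked in PBS/1% BSA/0.1% Tween 20 for 1 h, probed with c-MYC antibodies, and detected by chemiluminescence.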

[5] = Cell cycle arrest in human TY82 cells assessed as accumulation at sub-G1 phase at 1 uM after 24 hrs by DAPI staining based assay (reference value: 6%); format: functional
[6] = Cell cycle arrest in human TY82 cells assessed as accumulation at S phase at 1 uM after 24 hrs by DAPI staining based assay (reference value: 11%); format: functional
[7] = Cell cycle arrest in human TY82 cells assessed as accumulation at S phase at 3 uM after 24 hrs by DAPI staining based assay (reference value: 11%); format: functional
[8] = Cell cycle arrest in human TY82 cells assessed as accumulation at sub-G1 phase at 10 uM after 24 hrs by DAPI staining based assay (reference value: 6%); format: functional
[9] = Cell cycle arrest in human TY82 cells assessed as accumulation at G2/M phase at 10 uM after 24 hrs by DAPI staining based assay (reference value: 9%); format: functional
[10] = biological target: T1, Bromodomain-containing protein 4; test: Binding affinity to BRD4 BD2 (unknown origin)
[11] = biological target: Bromodomain-containing protein 2 (Homo sapiens) (UniProt P25440); test: Inhibition of human partial length BRD2 BD1 (K71 to N194 residues) expressed in bacterial expression system assessed as residual activity at 500 nM relative to control by BROMOscan assay
[12] = biological target: Bromodomain adjacent to zinc finger domain protein 2B (Homo sapiens) (UniProt Q9UIF8); test: Inhibition of human partial length BAZ2B (S2054 to S2168 residues) expressed in bacterial expression system assessed as residual activity at 500 nM relative to control by BROMOscan assay
[13] = biological target: Bromodomain-containing protein 3 (Homo sapiens) (UniProt Q15059); test: Inhibition of human partial length BRD3 BD1 (P24 to E144 residues) expressed in bacterial expression system assessed as residual activity at 500 nM relative to control by BROMOscan assay
[14] = biological target: T1, Bromodomain-containing protein 4; test: Inhibition of human partial length BRD4 BD1 (N44 to E168 residues) expressed in bacterial expression system assessed as residual activity at 500 nM relative to control by BROMOscan assay
[15] = biological target: Bromodomain-containing protein 7 (Homo sapiens) (UniProt Q9NPI1); test: Inhibition of human partial length BRD7 (L125 to R254 residues) expressed in mammalian expression system assessed as residual activity at 500 nM relative to control by BROMOscan assay
Chain of Bromodomain-containing protein 7 (Homo sapiens) (Q9NPI1 whole entry, the tested form may be a part): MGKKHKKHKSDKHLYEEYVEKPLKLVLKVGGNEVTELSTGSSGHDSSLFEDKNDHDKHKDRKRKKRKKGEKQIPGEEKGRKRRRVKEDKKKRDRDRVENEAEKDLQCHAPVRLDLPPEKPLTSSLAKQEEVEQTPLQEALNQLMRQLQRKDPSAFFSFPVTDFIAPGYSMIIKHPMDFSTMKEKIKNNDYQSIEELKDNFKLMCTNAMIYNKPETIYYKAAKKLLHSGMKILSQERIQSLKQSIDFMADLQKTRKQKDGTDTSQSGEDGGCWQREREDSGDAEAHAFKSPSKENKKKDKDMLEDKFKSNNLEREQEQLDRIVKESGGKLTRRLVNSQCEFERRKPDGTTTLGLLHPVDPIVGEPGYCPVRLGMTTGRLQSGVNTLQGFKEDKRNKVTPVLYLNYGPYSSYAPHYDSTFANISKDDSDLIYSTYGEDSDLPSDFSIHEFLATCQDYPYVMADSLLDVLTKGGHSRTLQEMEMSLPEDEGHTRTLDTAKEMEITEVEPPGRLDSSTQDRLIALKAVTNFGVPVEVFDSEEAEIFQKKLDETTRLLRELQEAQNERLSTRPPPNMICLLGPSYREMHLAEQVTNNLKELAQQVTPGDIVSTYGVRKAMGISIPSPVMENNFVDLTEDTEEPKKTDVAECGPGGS

[16] = biological target: Bromodomain-containing protein 9 (Homo sapiens) (UniProt Q9H8M2); test: Inhibition of human partial length BRD9 (R130 to V259 residues) expressed in bacterial expression system assessed as residual activity at 500 nM relative to control by BROMOscan assay
[17] = biological target: Bromodomain testis-specific protein (Homo sapiens) (UniProt Q58F21); test: Inhibition of human partial length BRDT BD1 (N21 to E137 residues) expressed in bacterial expression system assessed as residual activity at 500 nM relative to control by BROMOscan assay
[18] = biological target: Bromodomain and PHD finger-containing protein 3 (Homo sapiens) (UniProt Q9ULD4); test: Inhibition of human partial length BRPF3 (E588 to G701 residues) expressed in bacterial expression system assessed as residual activity at 500 nM relative to control by BROMOscan assay
Chain of Bromodomain and PHD finger-containing protein 3 (Homo sapiens) (Q9ULD4 whole entry, the tested form may be a part): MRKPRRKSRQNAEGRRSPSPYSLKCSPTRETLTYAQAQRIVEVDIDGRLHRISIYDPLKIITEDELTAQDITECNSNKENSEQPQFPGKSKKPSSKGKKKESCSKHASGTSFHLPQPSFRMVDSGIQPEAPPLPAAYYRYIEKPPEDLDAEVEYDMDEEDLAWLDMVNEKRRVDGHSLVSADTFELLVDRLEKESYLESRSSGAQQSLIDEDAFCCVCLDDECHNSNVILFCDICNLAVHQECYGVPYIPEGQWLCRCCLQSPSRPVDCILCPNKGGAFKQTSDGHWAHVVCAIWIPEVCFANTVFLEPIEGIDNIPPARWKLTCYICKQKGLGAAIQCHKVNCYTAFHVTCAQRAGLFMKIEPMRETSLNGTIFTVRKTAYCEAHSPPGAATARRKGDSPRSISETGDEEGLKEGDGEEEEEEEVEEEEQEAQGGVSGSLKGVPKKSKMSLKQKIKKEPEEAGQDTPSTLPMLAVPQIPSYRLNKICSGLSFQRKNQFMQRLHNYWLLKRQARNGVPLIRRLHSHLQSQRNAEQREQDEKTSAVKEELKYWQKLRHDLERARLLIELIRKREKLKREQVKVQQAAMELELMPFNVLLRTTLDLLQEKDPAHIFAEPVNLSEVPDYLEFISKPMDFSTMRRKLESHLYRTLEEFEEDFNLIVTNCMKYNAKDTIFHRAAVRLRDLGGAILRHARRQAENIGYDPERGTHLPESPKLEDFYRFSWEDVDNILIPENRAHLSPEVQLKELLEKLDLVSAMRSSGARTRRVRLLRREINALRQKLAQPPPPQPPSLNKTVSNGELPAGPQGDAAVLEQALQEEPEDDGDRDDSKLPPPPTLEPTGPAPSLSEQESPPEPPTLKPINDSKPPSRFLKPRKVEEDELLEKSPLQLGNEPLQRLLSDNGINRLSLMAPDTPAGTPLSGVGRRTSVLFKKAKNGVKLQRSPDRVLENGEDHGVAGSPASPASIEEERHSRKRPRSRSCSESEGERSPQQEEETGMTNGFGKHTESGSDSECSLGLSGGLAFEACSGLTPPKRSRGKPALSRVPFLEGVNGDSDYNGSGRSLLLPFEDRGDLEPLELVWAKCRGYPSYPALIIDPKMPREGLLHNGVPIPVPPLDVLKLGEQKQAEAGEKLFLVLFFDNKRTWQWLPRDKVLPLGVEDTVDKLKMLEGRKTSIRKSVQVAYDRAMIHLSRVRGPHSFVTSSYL

[19] = biological target: Histone acetyltransferase p300 (Homo sapiens) (UniProt Q09472); test: Inhibition of human partial length EP300 (A1040 to G1161 residues) expressed in bacterial expression system assessed as residual activity at 500 nM relative to control by BROMOscan assay
Chain of Histone acetyltransferase p300 (Homo sapiens) (Q09472 whole entry, the tested form may be a part): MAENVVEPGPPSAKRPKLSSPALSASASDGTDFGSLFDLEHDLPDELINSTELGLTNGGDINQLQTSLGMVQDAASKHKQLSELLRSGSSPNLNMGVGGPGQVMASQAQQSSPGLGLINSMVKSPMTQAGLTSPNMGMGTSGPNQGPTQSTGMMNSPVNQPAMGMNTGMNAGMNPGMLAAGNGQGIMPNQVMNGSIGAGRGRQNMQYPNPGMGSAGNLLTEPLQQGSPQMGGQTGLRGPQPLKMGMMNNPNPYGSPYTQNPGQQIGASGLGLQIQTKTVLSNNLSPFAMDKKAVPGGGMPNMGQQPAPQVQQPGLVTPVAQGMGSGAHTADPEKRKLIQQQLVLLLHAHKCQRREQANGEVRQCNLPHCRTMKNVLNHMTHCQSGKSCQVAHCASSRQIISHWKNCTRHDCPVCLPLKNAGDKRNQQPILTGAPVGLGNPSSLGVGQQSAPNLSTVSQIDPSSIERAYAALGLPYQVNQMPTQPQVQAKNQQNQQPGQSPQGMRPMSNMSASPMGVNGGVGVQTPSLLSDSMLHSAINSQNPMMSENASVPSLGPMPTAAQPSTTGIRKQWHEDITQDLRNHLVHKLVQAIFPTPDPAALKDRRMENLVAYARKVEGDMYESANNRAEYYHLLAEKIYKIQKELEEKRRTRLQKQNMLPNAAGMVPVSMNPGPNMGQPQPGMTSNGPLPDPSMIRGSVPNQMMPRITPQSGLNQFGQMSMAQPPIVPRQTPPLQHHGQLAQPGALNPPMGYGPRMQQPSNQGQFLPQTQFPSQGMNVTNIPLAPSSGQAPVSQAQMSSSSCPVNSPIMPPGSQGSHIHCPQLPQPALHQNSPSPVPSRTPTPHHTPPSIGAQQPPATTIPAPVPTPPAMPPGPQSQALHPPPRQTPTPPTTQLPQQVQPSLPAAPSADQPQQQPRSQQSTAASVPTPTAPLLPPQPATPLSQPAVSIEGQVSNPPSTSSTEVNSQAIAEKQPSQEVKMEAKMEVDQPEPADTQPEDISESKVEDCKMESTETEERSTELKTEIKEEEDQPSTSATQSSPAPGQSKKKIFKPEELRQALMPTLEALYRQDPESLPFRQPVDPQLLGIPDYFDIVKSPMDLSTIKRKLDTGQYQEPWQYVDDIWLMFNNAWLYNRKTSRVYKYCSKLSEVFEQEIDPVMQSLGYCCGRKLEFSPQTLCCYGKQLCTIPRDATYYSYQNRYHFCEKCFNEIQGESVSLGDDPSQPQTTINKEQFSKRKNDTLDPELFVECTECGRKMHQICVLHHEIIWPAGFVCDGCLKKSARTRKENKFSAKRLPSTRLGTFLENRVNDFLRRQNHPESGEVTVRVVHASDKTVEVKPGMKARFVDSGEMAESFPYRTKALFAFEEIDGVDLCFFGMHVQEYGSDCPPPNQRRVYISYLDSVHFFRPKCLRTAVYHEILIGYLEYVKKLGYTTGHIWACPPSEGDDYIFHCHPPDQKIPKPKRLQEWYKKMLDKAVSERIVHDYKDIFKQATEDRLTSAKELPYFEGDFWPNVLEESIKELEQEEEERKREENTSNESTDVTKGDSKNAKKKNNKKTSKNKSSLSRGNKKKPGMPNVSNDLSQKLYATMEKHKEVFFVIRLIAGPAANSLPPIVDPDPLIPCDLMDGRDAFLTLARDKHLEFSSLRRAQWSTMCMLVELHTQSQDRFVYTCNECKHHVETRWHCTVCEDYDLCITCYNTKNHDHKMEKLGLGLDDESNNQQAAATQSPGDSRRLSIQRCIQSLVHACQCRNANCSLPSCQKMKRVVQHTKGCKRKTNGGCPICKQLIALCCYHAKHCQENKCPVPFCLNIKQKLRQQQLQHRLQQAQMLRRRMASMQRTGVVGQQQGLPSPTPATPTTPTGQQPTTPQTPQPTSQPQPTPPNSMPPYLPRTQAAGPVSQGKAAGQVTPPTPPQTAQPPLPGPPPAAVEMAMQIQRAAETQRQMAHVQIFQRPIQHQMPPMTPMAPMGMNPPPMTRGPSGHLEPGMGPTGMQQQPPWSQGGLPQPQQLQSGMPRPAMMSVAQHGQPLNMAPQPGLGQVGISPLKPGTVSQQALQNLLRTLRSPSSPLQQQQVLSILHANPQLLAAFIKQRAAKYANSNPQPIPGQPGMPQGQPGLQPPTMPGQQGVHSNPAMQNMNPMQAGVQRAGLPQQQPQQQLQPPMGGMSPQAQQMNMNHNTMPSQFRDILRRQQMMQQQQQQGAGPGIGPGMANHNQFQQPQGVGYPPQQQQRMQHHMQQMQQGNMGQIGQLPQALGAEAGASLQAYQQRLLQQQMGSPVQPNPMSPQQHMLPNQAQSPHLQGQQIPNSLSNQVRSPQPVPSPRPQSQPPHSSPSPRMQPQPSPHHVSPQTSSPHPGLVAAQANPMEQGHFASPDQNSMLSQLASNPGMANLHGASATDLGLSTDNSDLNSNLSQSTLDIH

[20] = biological target: Histone acetyltransferase KAT2A (Homo sapiens) (UniProt Q92830); test: Inhibition of human partial length GCN5L2 (E726 to K837 residues) expressed in bacterial expression system assessed as residual activity at 500 nM relative to control by BROMOscan assay
Chain of Histone acetyltransferase KAT2A (Homo sapiens) (Q92830 2-837 limits assumed): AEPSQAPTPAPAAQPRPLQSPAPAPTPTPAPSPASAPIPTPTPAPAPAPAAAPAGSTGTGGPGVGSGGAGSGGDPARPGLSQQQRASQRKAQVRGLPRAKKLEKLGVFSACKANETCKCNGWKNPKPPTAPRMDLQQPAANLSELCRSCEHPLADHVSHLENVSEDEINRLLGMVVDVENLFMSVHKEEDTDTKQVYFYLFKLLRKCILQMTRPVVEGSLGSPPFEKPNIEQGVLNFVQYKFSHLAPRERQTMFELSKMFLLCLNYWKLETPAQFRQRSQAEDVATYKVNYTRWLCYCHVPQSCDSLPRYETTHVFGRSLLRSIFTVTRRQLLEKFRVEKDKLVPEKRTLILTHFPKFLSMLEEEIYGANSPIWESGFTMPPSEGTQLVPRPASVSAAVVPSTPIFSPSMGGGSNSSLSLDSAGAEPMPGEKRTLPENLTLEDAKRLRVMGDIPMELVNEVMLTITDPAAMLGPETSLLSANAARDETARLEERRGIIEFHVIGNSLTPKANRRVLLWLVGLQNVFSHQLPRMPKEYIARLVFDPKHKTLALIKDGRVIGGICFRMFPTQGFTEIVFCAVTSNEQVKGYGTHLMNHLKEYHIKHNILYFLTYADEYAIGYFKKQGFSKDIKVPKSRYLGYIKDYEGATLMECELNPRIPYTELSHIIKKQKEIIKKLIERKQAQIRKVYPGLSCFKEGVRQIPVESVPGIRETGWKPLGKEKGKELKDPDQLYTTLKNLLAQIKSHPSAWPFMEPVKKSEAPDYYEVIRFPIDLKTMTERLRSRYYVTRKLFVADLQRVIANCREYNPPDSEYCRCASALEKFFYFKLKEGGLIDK

[21] = biological target: Protein polybromo-1 (Homo sapiens) (UniProt Q86U86); test: Inhibition of human partial length PBRM1 BD2 (S178 to E291 residues) expressed in bacterial expression system assessed as residual activity at 500 nM relative to control by BROMOscan assay
[22] = biological target: Histone acetyltransferase KAT2B (Homo sapiens) (UniProt Q92831); test: Inhibition of human partial length PCAF (G715 to D831 residues) expressed in bacterial expression system assessed as residual activity at 500 nM relative to control by BROMOscan assay
[23] = biological target: SWI/SNF-related matrix-associated actin-dependent regulator of chromatin subfamily A member 2 (Homo sapiens) (UniProt P51531); test: Inhibition of human partial length SMARCA2 (S1377 to Q1486 residues) expressed in bacterial expression system assessed as residual activity at 500 nM relative to control by BROMOscan assay
[24] = biological target: Transcription initiation factor TFIID subunit 1 (Homo sapiens) (UniProt P21675); test: Inhibition of human partial length TAF1 BD2 (D1521 to D1656 residues) expressed in bacterial expression system assessed as residual activity at 500 nM relative to control by BROMOscan assay
[25] = biological target: E3 ubiquitin-protein ligase TRIM33 (Homo sapiens) (UniProt Q9UPN9); test: Inhibition of human partial length TRIM33-phd-bromo (D882 to A1087 residues) expressed in bacterial expression system assessed as residual activity at 500 nM relative to control by BROMOscan assay
[26] = biological target: Bromodomain and WD repeat-containing protein 1 (Homo sapiens) (UniProt Q9NSI6); test: Inhibition of human partial length WDR9 BD2 (A1310 to E1430 residues) expressed in bacterial expression system assessed as residual activity at 500 nM relative to control by BROMOscan assay
[27] = test system: Rattus norvegicus; test: Cmax in rat at 20 mg/kg, po; format: ADME, organism-based; design: dose 20 mg/kg, route oral; settings: in vivo
Outline: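 Peak plasma level after single oral dosing in rat at 5 or 20 mg/kg. Cmax is given in mg/mL as printed, with Tmax in hours.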

[28] = test system: Rattus norvegicus; test: Half life in rat at 20 mg/kg, po; format: ADME, organism-based; settings: in vivo
Outline: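 Rat pharmacokinetics with single intravenous (2 mg/kg) or oral (5 or 20 mg/kg) dosing. Terminal half-life is reported in hours.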

Cc1nnc2c(Nc3cccc(CNC(=O)C(C)C)c3)nc3ccccc3n12
IC50 [1]: 1600 nM
remaining at 0.5 h [2]: 0.024%
remaining at 0.5 h [3]: 5%
inhibition [4]: Dose-dependent effect
Activity [5]: 5%
Activity [6]: 6%
Activity [7]: 2%
Activity [8]: 5%
Activity [9]: 4%
Kd [10]: 9 nM
Activity [11]: 11%
Activity [12]: 93%
Activity [13]: 11%
Activity [14]: 17%
Activity [15]: 80%
Activity [16]: 61%
Activity [17]: 19%
Activity [18]: 87%
Activity [19]: 89%
Activity [20]: 100%
Activity [21]: 87%
Activity [22]: 91%
Activity [23]: 100%
Activity [24]: 36%
Activity [25]: 100%
Activity [26]: 100%
Cmax [27]: 4600 ng/mL
t1/2 [28]: 3 h
